Measured values reported in publication PMC9468506 (Current Research in Food Science, 2022).
Values after ≈ are worked out from the molar mass of the structure shown. Like-named read-outs stand apart in the source and are kept apart here.

Legend:
[1] = system: anti-PBZ mAb; assay: TRFMs-LFIA competitive lateral flow immunoassay with anti-PBZ mAb immunoprobe; type: binding, mouse; settings: for IC50: TRFMs-LFIA, coating antigen PBZ-2-BSA, optimal conditions; for CR: cross reactivity = IC50 (PBZ)/IC50 (structural analogue) x 100
Summary of the method: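 Anti-analyte mAb coupled by EDC/NHS to carboxylated time-resolved fluorescent microspheres, activated in MES pH 6.0. Nitrocellulose strip has a T line of coating antigen (2 mg/mL) and a C line of goat anti-mouse IgG (0.16 mg/mL). Probe (7.5 μg/mL stock) and 100 μL standard are premixed 3 min, then the strip is dipped 3 min. The T/C fluorescence ratio gives B/B0 against log concentration. IC50 is taken at 50% B/B0, and CR = IC50 (analyte)/IC50 (analogue) × 100.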

[2] = system: anti-PBZ pAb; settings: TRFIA, water and soil, ref Liu et al. (2016); cited from earlier work
[3] = system: anti-PBZ antibody (mAb or pAb); settings: icELISA, cited from earlier work

Compound	IC50 [1] [µg/mL]	CR [1] [%]	IC50 [2] [µg/mL]	IC50 ([3]; mAb, soil, ref Jin (2019)) [µg/mL]	IC50 ([3]; mAb, wheat, ref Cao et al. (2014)) [µg/mL]	IC50 ([3]; pAb, fruits, ref Ouyang et al. (2020)) [µg/mL]	IC50 ([3]; pAb, water and soil, ref Wang (2016)) [µg/mL]
CCCCC(O)(Cn1cncn1)c1ccc(Cl)cc1Cl (stereo not drawn) [Hexaconazole]	>10	<0.1					
CC(C)(C)[C@@H](O)[C@@H](Cc1ccc(Cl)cc1)n1cncn1 [Paclobutrazol]		100	0.00109 (≈ 0.00371 µM)	0.0116 (≈ 0.0395 µM)	0.0087 (≈ 0.0296 µM)	0.01326 (≈ 0.0451 µM)	0.02135 (≈ 0.0727 µM)
CC(C)(C)C(O)(CCc1ccc(Cl)cc1)Cn1cncn1 (stereo not drawn) [Tebuconazole]	>10	<0.1					
CC(C)(C)C(=O)C(Oc1ccc(Cl)cc1)n1cncn1 (stereo not drawn) [Triadimefon]	0.44371 (≈ 1.51 µM)	2.10					
CC(C)(C)C(O)C(Oc1ccc(Cl)cc1)n1cncn1 (stereo not drawn) [Triadimenol]	0.92421 (≈ 3.12 µM)	1.01					
CC(C)(C)C(O)/C(=C\c1ccc(Cl)cc1)n1cncn1 (stereo not drawn) [Uniconazole]	3.81516 (≈ 13.1 µM)	0.25					
Diniconazole	>10	<0.1					
